# An excerpt weighted towards active compounds, which were near 1.7% of everything screened.
# PREPL inhibitor: PREPL enzyme inhibitors, primary screen, biochemical, fluorescence polarization; inhibition, % at 5.96 µM; recombinant PREPL, fluorescence polarization activity-based probe; actives 0.68% (n = 320,000); Prolyl endopeptidase-like (Homo sapiens), Q4J6C6;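 further: 0% = enzyme with DMSO and 100% = wells lacking enzyme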
# Target sequence (Q4J6C6 whole entry, looked up): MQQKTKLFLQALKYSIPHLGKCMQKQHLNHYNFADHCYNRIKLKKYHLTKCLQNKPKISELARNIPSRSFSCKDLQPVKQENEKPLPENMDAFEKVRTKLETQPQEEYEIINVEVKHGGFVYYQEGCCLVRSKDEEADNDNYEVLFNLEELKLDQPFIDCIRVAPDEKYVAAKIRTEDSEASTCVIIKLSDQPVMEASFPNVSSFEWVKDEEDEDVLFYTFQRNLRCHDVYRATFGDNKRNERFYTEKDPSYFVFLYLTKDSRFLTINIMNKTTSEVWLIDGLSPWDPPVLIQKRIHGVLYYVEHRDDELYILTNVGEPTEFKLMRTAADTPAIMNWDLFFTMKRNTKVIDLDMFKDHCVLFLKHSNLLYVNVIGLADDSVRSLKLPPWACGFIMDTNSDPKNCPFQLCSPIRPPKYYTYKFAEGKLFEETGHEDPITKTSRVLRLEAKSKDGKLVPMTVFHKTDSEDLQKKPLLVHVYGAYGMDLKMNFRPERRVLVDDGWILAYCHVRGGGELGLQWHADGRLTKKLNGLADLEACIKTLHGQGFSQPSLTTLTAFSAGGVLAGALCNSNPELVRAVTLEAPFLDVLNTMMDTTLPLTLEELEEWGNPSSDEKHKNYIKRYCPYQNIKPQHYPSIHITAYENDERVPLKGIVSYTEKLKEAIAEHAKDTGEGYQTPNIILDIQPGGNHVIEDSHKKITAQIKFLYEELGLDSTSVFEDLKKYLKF
# UBC13 polyUb: UBC13 polyubiquitin chain formation inhibitors, primary screen, biochemical, TR-FRET, uHTS | Ubiquitin-conjugating enzyme E2 N (Homo sapiens), P61088 | actives 0.47% (n = 330,000) | AID 485273, 2010 | inhibition, % at 20 µM; in the data active means inhibition above about 45%, passing the limit was not always enough
# EBNA-1 inhibitor: EBNA-1 DNA-binding inhibitors, primary screen, biochemical, fluorescence polarization; inhibition, % at 14.8 µM; actives 0.34% (n = 300,000); AID 1950, 2009; in the data active means inhibition above about 28%
# ZTA counter: ZTA (EBV) inhibition in EBNA-1 counter-screen. P03206. ZTA-DNA binding, fluorescence polarization. inhibition, % at 11 µM. actives 0.15% (n = 320,000); in the data active means inhibition above about 33%
# Apaf1 inhib: inhibitors of human Apaf-1 apoptosome, primary screen, biochemical, DEVD-Rh110 fluorescence, uHTS. reconstituted apoptosome caspase-3 activity. inhibition, % at 20 µM. AID 489030, 2010. Apoptotic protease-activating factor 1 (Homo sapiens), O14727. actives 0.71% (n = 330,000); active means inhibition of at least 40% at 20 µM;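 further: plate controls were DMSO wells for no effect and DEVD-CHO caspase inhibitor wells for full effect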
#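 detection = Rh110 fluorescence intensity | test system = biochemical Apaf-1 apoptosome reconstitution | also added = cytochrome c and DEVD-Rh110 substrate | schedule = 30 min plus 50 min, RT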
# PREPL inh cf: human PREPL enzyme inhibitors, confirmation, biochemical, fluorescence polarization; shares compounds with PREPL inhibitor; recombinant PREPL, fluorescence polarization activity probe; inhibition, % at 5.96 µM; actives 67% (n = 2,000);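 further: 0% = protein with DMSO and 100% = wells lacking protein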
# * hit, by the source's call; ? = inconclusive; . = no result shown. Unless noted, no stated cut-off is given here; in the data, active means inhibition above about 43%; inactive means the rest.
SMILES,PREPL inhibitor,UBC13 polyUb,EBNA-1 inhibitor,ZTA counter,Apaf1 inhib,PREPL inh cf
O=c1[nH]c(CN2CCN(c3ccc([N+](=O)[O-])cc3)CC2)nc2ccsc12,46*,-10,5,20,0,29
C#Cc1ccc([C@@H]2C=C(C(=O)N3CCOCC3)O[C@H](OCc3ccc(CO)cc3)C2)cc1,45*,10,8,13,8,44*
COCCCNC(=O)c1c(NC(=O)c2cccs2)sc2c1CCCC2,44*,27,-3,3,8,30
O=C(NCc1ccccc1)c1ccc2c(=O)[nH]c3c(C(=O)NCC4CCCO4)sc(=S)n3c2c1 (stereo not given),44*,11,2,-4,5,64*
COc1ccc2c(c1)c(C(O)CN1CCN(Cc3ccc4c(c3)OCO4)CC1)c(C)n2C (stereo not given),47*,12,-1,14,0,32
COc1cccc(NC(=S)NN=C2CCC(C(C)(C)C)CC2)c1 (stereo not given),15,-6,-16,-8,22,.
Cc1cc2cc(CNC(=O)C3CCCC3)ccc2n1C,14,?,-13,1,15,.
CC(C)(C)[C@@H]1COC(=O)[C@H](Cc2ccc(F)cc2)CC/C=C\C[C@H](CC(=O)N(CCO)Cc2ccccc2)C(=O)N1,41,-3,.,.,27,.
COc1ccccc1NC(=O)Nc1nc(CC(=O)Nc2ccc(N(C)C)cc2)cs1,47*,4,-3,7,22,43*
O=C1OC[C@H]2CCCN2C(=O)[C@@H](CC(=O)N(CCO)Cc2ccccc2)C/C=C\CC[C@H]1Cc1ccc(F)cc1,45*,5,.,.,31,41
CC(C)c1cc(C(=O)N/N=C/c2cccnc2)n[nH]1,-4,-2,-1,-3,6,.
Cc1ccc(Nc2c(-c3ccccn3)nc3ccc(C)cn23)cc1,63*,22,-17,-8,11,69*
Clc1ccc(CNc2ccc(N3CCN(Cc4ccccc4)CC3)cc2)cc1,48*,0,7,4,8,49*
O=C(CN1CCN(c2ccc(O)cc2)CC1)Nc1cc([N+](=O)[O-])ccc1Cl,52*,8,-1,8,-5,53*
CC(=O)Nc1ccc(NC(=O)Oc2ccccc2)cc1,9,2,3,2,-14,.
COc1ccc(CC(=O)Nc2ccc(OC)nc2)cc1,-3,-2,-5,-9,2,.
COc1ccc(C(=O)COC(=O)CNC(=O)c2ccc(Cl)cc2Cl)c(OC)c1,-60,2,-11,7,12,.
CCCC(=O)NNc1c2ccccc2nc2ccccc12,2,-16,-6,-6,4,.
COc1cccc2c(=O)c3c([nH]c12)OC(C)(C)C3,2,-2,-5,-6,-29,.
C[n+]1c(-c2ccccc2)sc([S-])c1-c1ccccc1,57*,1,-6,17,8,69*
O=C(COc1ccccc1)NNc1c2ccccc2nc2ccccc12,46*,-71,-3,8,23,39
O=C(COc1ccc(Cl)cc1Cl)OCC(=O)N1CCCc2ccccc21,-17,6,-9,-5,20,.
Cc1ccc(S(=O)(=O)N2CCC(C(=O)Nc3ccccc3N3CCCCC3)CC2)cc1,8,-3,6,1,0,.
CN(C)CCNC(=O)/C(=C/c1ccc(-c2cccc([N+](=O)[O-])c2)o1)NC(=O)c1ccccc1,1,14,-3,-26,5,.
CN1CCC(=NOc2ccc([N+](=O)[O-])cc2)CC1,-5,-3,-6,-2,11,.
Cc1ccc(CNC(=O)c2ccc3c(=O)[nH]c4c(C(=O)NCC5CCCO5)sc(=S)n4c3c2)cc1 (stereo not given),44*,-16,-6,10,11,46*
Cc1noc(NS(=O)(=O)c2ccc(NC(=O)Nc3ccc(Cl)c(Cl)c3)cc2)c1C,48*,-22,-16,2,21,46*
O=C1N[C@@H](c2ccccc2)COC(=O)[C@H](Cc2ccc(F)cc2)CC/C=C/C[C@@H]1CC(=O)N(CCO)Cc1ccccc1,57*,7,.,.,29,46*

# Screening results (PubChem BioAssay)
